The values that follow come from ChEMBL document CHEMBL1138317, “Antibacterial oxazolidinones possessing a novel C-5 side chain. (5R)-trans-3-[3-Fluoro-4- (1-oxotetrahydrothiopyran-4-yl)phenyl]-2- oxooxazolidine-5-carboxylic acid amide (PF-00422602), a new lead compound” (J Med Chem, 2007).

Each structure is given as a SMILES string. Converted amounts (≈) assume the structure as drawn. The source made the active and inactive calls. No cut-off for these calls is given here.

For one data set, the system named is Staphylococcus. Briefly: Bacteriostatic activity against Staphylococcus after 48 hrs by time kill study. The format is functional, organism-based.
Data set [1] can be described thus: AUC (0 to 24 hrs) in Sprague-Dawley rat plasma at 200 mg/kg/day, po after 14 days. The format is ADME, organism-based. Set-up: dose 200 mg/kg/day, time < 24 hr, route oral. The gist of the method: (§1)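 Female Sprague-Dawley rats received vehicle or drug by oral gavage daily for 14 days, at doses of 40-1000 (mg/kg)/day across the studies. End points were moribundity or lethality, hematology (RBC, hemoglobin, hematocrit, reticulocytes), bone marrow M:E ratio and plasma AUC(0-24).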

For data set [2], the system named is Streptococcus pneumoniae. Briefly: Antibacterial activity against levofloxacin-penicillin-resistant Streptococcus pneumoniae SV1 SP3 by microbroth technology. The format is functional. An outline of the steps: (§2)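 Drug-resistant panel strains (levofloxacin/oxacillin-resistant S. aureus, levofloxacin/penicillin-resistant S. pneumoniae, vancomycin-resistant E. faecalis and E. faecium). Broth microdilution MIC in µg/mL; value reported as MIC90 across the strains of each resistant group.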
(Broth dilution looks for growth in wells or tubes with falling amounts of substance.)

The subject of data set [3] is Rattus norvegicus. Briefly: Effect on hematology in Sprague-Dawley rat assessed as decrease in reticulocytes at 200 mg/kg/day after 14 days. The format is ADME, organism-based. Set-up: scale not given: the % may be the effect or the level left. The settings on record: in vivo, 336 h. An outline of the steps:
as §1

Data set [4] relates to Streptococcus pneumoniae. Nature of the data set: Bactericidal activity against Streptococcus pneumoniae after 48 hrs by time kill study. Format: functional, organism-based. The gist of the method: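 Time-kill study: bacteria exposed continuously to drug at 2-16× the MIC and sampled over 48 h to assess eradication.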
Data set [5] addresses T1, Amine oxidase [flavin-containing] A (Homo sapiens, UniProt P21397).
T1 sequence (P21397 whole entry): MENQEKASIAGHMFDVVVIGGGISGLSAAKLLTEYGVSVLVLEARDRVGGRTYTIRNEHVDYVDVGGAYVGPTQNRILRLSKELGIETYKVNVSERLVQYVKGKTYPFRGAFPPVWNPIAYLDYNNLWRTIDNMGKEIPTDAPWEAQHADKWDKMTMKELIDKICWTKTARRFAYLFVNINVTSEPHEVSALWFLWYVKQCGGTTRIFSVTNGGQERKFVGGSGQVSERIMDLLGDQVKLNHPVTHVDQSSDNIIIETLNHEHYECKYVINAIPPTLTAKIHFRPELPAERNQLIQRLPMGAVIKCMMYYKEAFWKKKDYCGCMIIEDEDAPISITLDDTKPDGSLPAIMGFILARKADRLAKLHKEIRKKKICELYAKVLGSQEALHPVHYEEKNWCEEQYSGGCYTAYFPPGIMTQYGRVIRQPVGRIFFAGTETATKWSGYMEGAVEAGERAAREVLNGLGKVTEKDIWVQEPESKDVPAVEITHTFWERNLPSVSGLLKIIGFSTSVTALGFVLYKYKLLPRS
Nature of the data set: Inhibition of human recombinant MAOA.

Another data set relates to Enterococcus faecalis. Briefly: Antibacterial activity against vancomycin-resistant Enterococcus faecalis MGH2 EF1 by microbroth technology. The format is functional. The gist of the method: as §2
The test system of data set [6] is Staphylococcus aureus. Briefly: Antibacterial activity against methicillin-resistant Staphylococcus aureus SA1417 in po dosed CD1 mouse systemic infection model assessed as mortality after 7 days. Format: functional.
The test system of data set [7] is Rattus norvegicus. Nature of the data set: Effect on hematology in Sprague-Dawley rat assessed as decrease in red blood cells at 200 mg/kg/day, po after 14 days. The format is ADME, organism-based. Set-up: route oral; scale not given: the % may be the effect or the level left. The settings on record: in vivo, 336 h. The gist of the method: as §1
A further data set deals with Streptococcus pyogenes. Briefly: Antibacterial activity against Streptococcus pyogenes C203 by micro-broth technology. The format is functional.
Another data set has as its system Escherichia coli. Nature of the data set: Inhibition of protein synthesis in Escherichia coli by cell-free transcription-translation assay. Format: functional. An outline of the steps: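 E. coli cell-free coupled transcription/translation run in microtiter format with a luciferase reporter; luminescence was the read-out for protein synthesis.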
In data set [8] the test system is Rattus norvegicus. Nature of the data set: Effect on hematology in Sprague-Dawley rat assessed as increase in hematocrit at 200 mg/kg/day, po after 14 days. The following applies: in vivo, 336 h. Format: ADME, organism-based. Set-up: route oral.
Data set [9] deals with Rattus norvegicus. Briefly: Effect on hematology in Sprague-Dawley rat assessed as decrease in hemoglobin at 200 mg/kg/day, po after 14 days. The format is ADME, organism-based. Set-up: route oral; scale not given: the % may be the effect or the level left. The settings on record: in vivo, 336 h. The gist of the method:
as §1

The subject of a further data set is Enterococcus faecium. Nature of the data set: Antibacterial activity against vancomycin-resistant Enterococcus faecium by micro-broth technology. The format is functional. The gist of the method:
as §2

The test system of the next data set is Enterococcus. Briefly: Bacteriostatic activity against Enterococcus after 48 hrs by time kill study. The format is functional, organism-based.
The nature of data set [10]: AUC (0 to 24 hrs) in Sprague-Dawley rat plasma at 40 mg/kg/day after 14 days. Set-up: dose 40 mg/kg/day, time < 24 hr. Format: ADME, organism-based. An outline of the steps: as §1
Data set [11] relates to Rattus norvegicus. Briefly: Toxicity in Sprague-Dawley rat at 1000 mg/kg/day, po after 14 days. Set-up: route oral. Format: organism-based. The following applies: in vivo, 336 h. An outline of the steps:
as §1

The subject of data set [12] is Staphylococcus aureus. Briefly: Antibacterial activity against levofloxacin-oxacillin-resistant Staphylococcus aureus UC76 SA1 by micro-broth technology. Format: functional. The gist of the method:
as §2

In data set [13] the test system is Staphylococcus aureus. Briefly: Antibacterial activity against Staphylococcus aureus UC76 in po dosed CD1 mouse systemic infection model assessed as mortality after 7 days. Format: functional.
For data set [14], the system named is Staphylococcus aureus. Briefly: Antibacterial activity against […] in po dosed CD1 mouse systemic infection model assessed as mortality after 7 days. Format: functional.

By AUC is commonly meant concentration integrated over time. As usually defined, the MIC90 is an inhibitory concentration at the 90% level, which refers to growth in some studies and to a panel of isolates in others. As a reminder, the IC50 is the point on the concentration scale where inhibition reaches its midpoint. For orientation: MIC means the least concentration at which growth counts as inhibited. Turning to `CC(=O)NC[C@H]1CN(c2ccc(N3CCOCC3)c(F)c2)C(=O)O1` [LINEZOLID], the result in the data set with Staphylococcus, in the data set with Streptococcus pneumoniae [4] and with Enterococcus was Active. The AUC at 24 h in data set [1] is 666 µg·h/mL; in [10], 105 µg·h/mL. Further, the MIC90 in the data set with Streptococcus pneumoniae [2] amounted to 1 µg/mL (≈ 2.96 µM); in the data set on Enterococcus faecalis, 2 µg/mL (≈ 5.93 µM); in the data set on Enterococcus faecium it was 4 µg/mL (≈ 11.9 µM); against Staphylococcus aureus [12], 4 µg/mL (≈ 11.9 µM). For the same compound, the Activity in the data set on Rattus norvegicus [3] is 97%; with Rattus norvegicus [7] it was 9%; in the data set with Rattus norvegicus [8], -9%; in the data set with Rattus norvegicus [9] it was 9%; with Rattus norvegicus [11], “Toxic”. The half-maximal inhibitory concentration (IC50) in data set [5] was 53 µM; with Escherichia coli, 3.6 µM. In addition, the PD50 in the data set with Staphylococcus aureus [6] turned out to be 6.25 mg/kg; with Staphylococcus aureus [13], 3.1 mg/kg; in the data set with Staphylococcus aureus [14], 5 mg/kg. For the same compound, in the data set on Streptococcus pyogenes, 4 µg/mL (≈ 11.9 µM) was the least that counted as inhibitory (MIC).
